Reference: ChEMBL document CHEMBL3286113, “New potent antibacterial oxazolidinone (MRX-I) with an improved class safety profile” (J Med Chem, 2014)
≈ marks a conversion by molar mass, not a printed value.

Tests used:
[1] = Half life in female rat at 5 mg/kg, iv; assay type: ADME, organism-based; set-up: dose 5 mg/kg, route intravenous; details: in vivo
[2] = test system: Homo sapiens; assay: Toxicity in human assessed as change in RBC count at 600 to 800 mg, po administered as single dose with meal on day 1 and day 15 followed by bid with meal on day 2 to day 14 measured during compound treatment; assay type: organism-based; details: in vivo
[3] = AUC (0 to infinity) in human at 900 mg, po administered as single dose at 30 mins post fat meal; assay type: ADME, organism-based; set-up: dose 900 mg, time infinity, route oral; details: plasma
How it was run: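 Crossover study in 12 subjects (6 of each gender). Each received a single oral 900 mg dose either fasting or 30 min after a fat-containing meal, and AUC0−inf was determined.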

[4] = test system: Rattus norvegicus; assay: Toxicity in female rat assessed as effect on mean corpuscular volume at 100 mg/kg/day, po bid administered for 4 weeks (reference value: 53.72 fL); assay type: organism-based; set-up: route oral; details: in vivo, 672 h
[5] = test system: Rattus norvegicus; assay: Toxicity in rat assessed as rate of body weight gain at 100 mg/kg, po bid measured over 4 weeks of test period; assay type: organism-based; set-up: dose 100 mg/kg, route oral; details: in vivo, 672 h
[6] = test system: Staphylococcus aureus; assay: Antibacterial activity against methicillin-resistant Staphylococcus aureus isolate 0605 in po dosed mouse thigh infection model; assay type: functional, organism-based; details: Thigh muscle
[7] = test system: Staphylococcus aureus; assay: Antibacterial activity against methicillin-sensitive Staphylococcus aureus ATCC 29213 in po dosed mouse thigh infection model; assay type: functional, organism-based; details: Thigh muscle
How it was run: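 Mouse thigh infection with S. aureus ATCC29213 (MSSA), 10 animals per dosing group. Oral doses were 5, 10, 20, 40 and 80 mg/kg. The read-out was log CFU per thigh after treatment, and the reduction (ΔLogCFU/thigh) was reported.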

[8] = test system: Rattus norvegicus; assay: Toxicity in rat assessed as mortality at 200 mg/kg, po bid administered for 4 weeks measured on day 14; assay type: organism-based; set-up: dose 200 mg/kg, route oral; details: in vivo, 672 h
How it was run: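 Rats, 10 per gender per group, given drug orally twice daily at 20, 100 and 200/300 mg/kg/day for 4 weeks, then a 4-week recovery period. The top dose of 200 mg/kg/day was raised to 300 mg/kg/day on day 15. The comparator was dosed the same way at 100 and 200 mg/kg/day. Monitoring covered mortality, body weight, hematology and bone marrow, with blood taken for TK on days 1, 14 and 28.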

[9] = target: Cytochrome P450 1A2 (Homo sapiens, UniProt P05177); assay: Inhibition of CYP1A2 (unknown origin) at 1 to 200 uM; assay type: ADME
Chain of Cytochrome P450 1A2 (P05177 whole entry): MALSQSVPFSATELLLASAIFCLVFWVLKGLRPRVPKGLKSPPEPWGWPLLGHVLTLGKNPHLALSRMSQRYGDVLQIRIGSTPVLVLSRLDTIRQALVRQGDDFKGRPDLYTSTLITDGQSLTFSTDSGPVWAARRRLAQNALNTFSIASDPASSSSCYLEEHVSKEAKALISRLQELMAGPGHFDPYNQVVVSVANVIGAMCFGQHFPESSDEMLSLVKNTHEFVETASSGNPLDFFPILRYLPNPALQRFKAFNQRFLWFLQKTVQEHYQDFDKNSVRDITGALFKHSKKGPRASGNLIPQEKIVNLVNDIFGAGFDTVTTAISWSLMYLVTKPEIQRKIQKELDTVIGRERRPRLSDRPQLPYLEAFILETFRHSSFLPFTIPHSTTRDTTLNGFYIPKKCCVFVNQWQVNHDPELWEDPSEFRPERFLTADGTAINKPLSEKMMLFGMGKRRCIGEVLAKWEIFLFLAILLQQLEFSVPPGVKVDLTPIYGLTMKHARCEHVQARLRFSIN

[10] = test system: Streptococcus pneumoniae; assay: Bactericidal activity against penicillin intermediate-sensitive Streptococcus pneumoniae; assay type: functional
[11] = AUC (0 to t) in male rat at 45 mg/kg, po; assay type: ADME, organism-based; set-up: dose 45 mg/kg, route oral; details: plasma
How it was run: (§1)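 Rat PK by gender, with single oral doses of 5, 15 and 45 mg/kg and an iv dose of 5 mg/kg. Tmax, Cmax, T1/2 and AUC0−t were reported per gender.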

[12] = Tmax in male rat at 5 mg/kg, po; assay type: ADME, organism-based; set-up: dose 5 mg/kg, route oral; details: in vivo
How it was run: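 Male and female rats received single oral doses of 5, 15 or 45 mg/kg, with 5 mg/kg iv as a reference arm. Tmax was read from the plasma concentration–time profile for each gender.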

[13] = test system: Streptococcus sanguinis; assay: Antibacterial activity against Streptococcus sanguinis; assay type: functional
[14] = test system: Mus musculus; assay: Dose normalized AUC (0 to t) in po dosed mouse; assay type: ADME, organism-based; details: in vivo
[15] = test system: Staphylococcus aureus; assay: Antibacterial activity against Staphylococcus aureus measured after 4 serial passages; assay type: functional
[16] = test system: Streptococcus mitis; assay: Antibacterial activity against Streptococcus mitis; assay type: functional
[17] = test system: Staphylococcus aureus; assay: Antibacterial activity against Staphylococcus aureus in po dosed mouse septicemia model; assay type: functional
[18] = Half life in male rat at 5 mg/kg, po; assay type: ADME, organism-based; set-up: dose 5 mg/kg, route oral; details: in vivo
[19] = test system: Staphylococcus aureus; assay: Antibacterial activity against methicillin-resistant Staphylococcus aureus by agar dilution method; assay type: functional
How it was run: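 MIC determined by agar dilution across S. aureus/MRSA isolates; MIC90 is the concentration inhibiting 90% of strains tested.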

[20] = test system: Streptococcus pneumoniae; assay: Antibacterial activity against penicillin-sensitive Streptococcus pneumoniae isolate 0806 in po dosed mouse systemic infection model; assay type: functional; details: isolate 0806, po
[21] = test system: Enterococcus faecium; assay: Bacteriostatic activity against vancomycin-sensitive Enterococcus faecium; assay type: functional
[22] = AUC (0 to 24 hrs) in female rat at 200 mg/kg/day, po bid administered for 4 weeks; assay type: ADME, organism-based; set-up: dose 200 mg/kg/day, time < 24 hr, route oral; details: plasma
How it was run: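 Repeat-dose toxicity study in rats (10/gender/group) dosed orally twice daily for 4 weeks, then a 4-week recovery period; the top dose was raised from 200 to 300 mg/kg/day on day 15. Blood was taken on days 1, 14 and 28 for toxicokinetics, and AUC0−24 was reported for females.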

[23] = test system: Streptococcus pneumoniae; assay: Antibacterial activity against penicillin-resistant Streptococcus pneumoniae isolate 0613 in po dosed mouse systemic infection model; assay type: functional; details: isolate 0613, po
[24] = AUC (0 to infinity) in fasted human at 900 mg, po administered as single dose; assay type: ADME, organism-based; set-up: dose 900 mg, route oral, time infinity; details: plasma
How it was run: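 Single-dose, three-period Latin-square crossover in 12 healthy volunteers (6 of each gender). Each received single oral 300, 600 and 900 mg doses under fasting conditions, with a 1-week washout between doses. PK parameters, including AUC0−inf, came from a noncompartmental model.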

[25] = test system: Staphylococcus aureus; assay: Antibacterial activity against methicillin-resistant Staphylococcus aureus isolate 0605 in mouse thigh infection model assessed as reduction of log10 CFU per thigh at 40 mg/kg, po; assay type: functional
[26] = target: Cytochrome P450 3A4 (Homo sapiens, UniProt P08684); assay: Inhibition of CYP3A4 (unknown origin) at 1 to 200 uM; assay type: ADME
Chain of Cytochrome P450 3A4 (P08684 whole entry): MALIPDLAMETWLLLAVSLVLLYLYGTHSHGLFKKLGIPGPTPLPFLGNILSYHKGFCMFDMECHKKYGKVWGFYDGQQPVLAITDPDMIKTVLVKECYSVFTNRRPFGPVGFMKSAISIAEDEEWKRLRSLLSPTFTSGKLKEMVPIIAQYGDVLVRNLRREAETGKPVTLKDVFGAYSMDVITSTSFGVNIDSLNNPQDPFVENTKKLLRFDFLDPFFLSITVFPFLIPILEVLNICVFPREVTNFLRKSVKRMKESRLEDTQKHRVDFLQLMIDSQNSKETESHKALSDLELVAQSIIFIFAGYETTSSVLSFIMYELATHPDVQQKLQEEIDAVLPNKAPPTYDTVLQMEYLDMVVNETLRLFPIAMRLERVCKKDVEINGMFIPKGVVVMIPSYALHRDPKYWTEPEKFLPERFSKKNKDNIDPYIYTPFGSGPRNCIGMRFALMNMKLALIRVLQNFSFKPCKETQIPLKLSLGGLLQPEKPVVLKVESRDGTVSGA

[27] = test system: Streptococcus pneumoniae; assay: Antibacterial activity against penicillin-sensitive Streptococcus pneumoniae isolate 0806; assay type: functional
[28] = test system: Staphylococcus aureus; assay: Antibacterial activity against Staphylococcus aureus measured after 9 serial passages; assay type: functional
[29] = Tmax in fasted human at 600 mg, po administered as single dose; assay type: ADME, organism-based; details: in vivo
How it was run: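 Randomized single-dose, three-period Latin-square crossover in 12 healthy volunteers (six per gender), fasting. Single oral doses of 300, 600 and 900 mg were separated by a 1-week washout. PK parameters were derived by noncompartmental analysis.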

[30] = Myelosuppression activity against human CD34-positive blood stem/progenitor cells assessed as growth inhibition after 9 to 10 days by CellTiter-Glo luminescent assay
[31] = test system: Rattus norvegicus; assay: Toxicity in female rat assessed as effect on mean corpuscular hemoglobin level at 200 to 300 mg/kg/day, po bid administered for 4 weeks (reference value: 19.5 pg); assay type: organism-based; set-up: route oral; details: in vivo, 672 h
[32] = test system: Rattus norvegicus; assay: Drug uptake in rat at 20 to 300 mg/kg/day, po bid administered for 4 weeks measured after day 28; assay type: ADME, organism-based; set-up: route oral; details: in vivo, 672 h
How it was run: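 Rats, 10 per sex per group, dosed orally twice daily at 20, 100 and 200 mg/kg/day for 4 weeks, then a 4-week recovery. The top dose was raised to 300 mg/kg/day on day 15. Toxicokinetic blood samples were drawn on days 1, 14 and 28.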

[33] = test system: Staphylococcus aureus; assay: Antibacterial activity against Staphylococcus aureus measured after 5 serial passages; assay type: functional
[34] = AUC (0 to t) in male rat at 15 mg/kg, po; assay type: ADME, organism-based; set-up: dose 15 mg/kg, route oral; details: plasma; how it was run: as §1
[35] = test system: Rattus norvegicus; assay: Toxicity in female rat assessed as effect on hematocrit level at 200 to 300 mg/kg/day, po bid administered for 4 weeks (reference value: 39.08%); assay type: organism-based; set-up: route oral; details: in vivo, 672 h
[36] = test system: Homo sapiens; assay: Toxicity in human at 600 to 800 mg, po administered as single dose with meal on day 1 and day 15 followed by bid with meal on day 2 to day 14 measured during compound treatment; assay type: organism-based; details: in vivo
[37] = test system: Canis familiaris; assay: Dose normalized Cmax in po dosed dog; assay type: ADME, organism-based, Canis lupus familiaris; details: in vivo

O=C1C=CN(c2c(F)cc(N3C[C@H](CNc4ccon4)OC3=O)c(F)c2F)CC1 [CONTEZOLID]
half-life [1]: 1.51 h | Activity [2]: Non-toxic | AUC(0-inf) [3]: 141000 ng·h/mL | Activity [4]: 54.78 fL | Activity [5]: Non-toxic | Activity [6]: Dose-dependent effect | Activity [7]: Dose-dependent effect | Activity [8]: Toxic | inhibition (INH) [9]: Not Active | MIC50 [10]: 0.5 µg/mL (≈ 1.22 µM) | MIC90 [10]: 0.5 µg/mL (≈ 1.22 µM) | AUC(0-t) [11]: 93800 ng·h/mL | Tmax [12]: 0.5 h | MIC [13]: 0.25 µg/mL (≈ 0.612 µM) | AUCt/dose [14]: 1654 ng·h/mL/mg/kg | MIC [15]: 2 µg/mL (≈ 4.9 µM) | MIC50 [16]: 0.5 µg/mL (≈ 1.22 µM) | MIC90 [16]: 1 µg/mL (≈ 2.45 µM) | ED50 [17]: 7.9 mg/kg | half-life [18]: 1.08 h | MIC50 [19]: 0.5 µg/mL (≈ 1.22 µM) | MIC90 [19]: 0.5 µg/mL (≈ 1.22 µM) | ED50 [20]: 22 mg/kg | MIC50 [21]: 1 µg/mL (≈ 2.45 µM) | MIC90 [21]: 1 µg/mL (≈ 2.45 µM) | AUC at 24 h [22]: 626000 ng·h/mL | ED50 [23]: 10.5 mg/kg | AUC(0-inf) [24]: 59200 ng·h/mL | deltalog10CFU [25]: 4.13 | inhibition (INH) [26]: Not Active | MIC [27]: 2 µg/mL (≈ 4.9 µM) | MIC [28]: 2 µg/mL (≈ 4.9 µM) | Tmax [29]: 2 h | IC50 [30]: 15.7 µg/mL (≈ 38.4 µM) | Activity [31]: 20.48 pg | Drug uptake [32]: Not Active | MIC [33]: 2 µg/mL (≈ 4.9 µM) | AUC(0-t) [34]: 34300 ng·h/mL | Activity [35]: 30.6% | Activity [36]: Non-toxic | Cmax/dose [37]: 259 ng/mL/(mg/kg)
